Source: ChEMBL document CHEMBL5046302, “Identification and Evaluation of Brominated Carbazoles as a Novel Antibiotic Adjuvant Scaffold in MRSA” (2022)
In brackets after ≈: the same amount, converted by molar mass.

Experiments:
Type in all cases: functional
Staphylococcus aureus [1] = assay: Upregulation of pbp2 gene expression in methicillin-resistant Staphylococcus aureus ATCC 43300 assessed as fold change by RT-PCR method
Staphylococcus aureus [2] = assay: Antibacterial activity against methicillin-resistant Staphylococcus aureus ATCC 43300 assessed as inhibition of bacterial growth after 18 hrs by CLSI protocol based broth microdilution assay
Summary of the method: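 Broth microdilution MIC of carbazole alone vs MRSA ATCC 43300, tested up to 200 μM.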

Staphylococcus aureus [3] = assay: Potentiation of ceftazidime induced antibacterial activity against methicillin-resistant Staphylococcus aureus ATCC 43300 assessed as fold change in ceftazidime MIC at 50 uM after 18 hrs by CLSI protocol based broth microdilution assay
Staphylococcus aureus [4] = assay: Potentiation of ceftazidime induced antibacterial activity against methicillin-resistant Staphylococcus aureus USA100 assessed as ceftazidime MIC at 50 uM after 18 hrs by CLSI protocol based broth microdilution assay
Staphylococcus aureus [5] = assay: Potentiation of methicillin induced antibacterial activity against methicillin-resistant Staphylococcus aureus COL assessed as fold change in methicillin MIC at 50 uM after 18 hrs by CLSI protocol based broth microdilution assay
Staphylococcus aureus [6] = assay: Potentiation of methicillin induced antibacterial activity against methicillin-resistant Staphylococcus aureus ATCC 43300 assessed as methicillin MIC at 50 uM after 18 hrs by CLSI protocol based broth microdilution assay
Staphylococcus aureus [7] = assay: Potentiation of oxacillin induced antibacterial activity against methicillin-resistant Staphylococcus aureus USA300 assessed as fold change in oxacillin MIC at 50 uM after 18 hrs by CLSI protocol based broth microdilution assay
Staphylococcus aureus [8] = assay: Potentiation of methicillin induced antibacterial activity against methicillin-resistant Staphylococcus aureus USA300 assessed as methicillin MIC at 50 uM after 18 hrs by CLSI protocol based broth microdilution assay
Staphylococcus aureus [9] = assay: Potentiation of ampicillin induced antibacterial activity against methicillin-resistant Staphylococcus aureus ATCC 43300 assessed as fold change in ampicillin MIC at 50 uM after 18 hrs by CLSI protocol based broth microdilution assay
Staphylococcus aureus [10] = assay: Potentiation of ampicillin induced antibacterial activity against methicillin-resistant Staphylococcus aureus ATCC 43300 assessed as ampicillin MIC at 50 uM after 18 hrs by CLSI protocol based broth microdilution assay
Staphylococcus aureus [11] = assay: Potentiation of cefoxitin induced antibacterial activity against methicillin-resistant Staphylococcus aureus USA300 assessed as cefoxitin MIC at 50 uM after 18 hrs by CLSI protocol based broth microdilution assay
Staphylococcus aureus [12] = assay: Potentiation of ceftazidime induced antibacterial activity against methicillin-resistant Staphylococcus aureus USA300 assessed as fold change in ceftazidime MIC at 50 uM after 18 hrs by CLSI protocol based broth microdilution assay
Staphylococcus aureus [13] = assay: Potentiation of methicillin induced antibacterial activity against methicillin-resistant Staphylococcus aureus USA100 assessed as fold change in methicillin MIC at 50 uM after 18 hrs by CLSI protocol based broth microdilution assay
Staphylococcus aureus [14] = assay: Potentiation of oxacillin induced antibacterial activity against methicillin-resistant Staphylococcus aureus ATCC 43300 assessed as oxacillin MIC at 50 uM after 18 hrs by CLSI protocol based broth microdilution assay
Staphylococcus aureus [15] = assay: Potentiation of methicillin induced antibacterial activity against methicillin-resistant Staphylococcus aureus USA300 assessed as fold change in methicillin MIC at 50 uM after 18 hrs by CLSI protocol based broth microdilution assay
Staphylococcus aureus [16] = assay: Potentiation of ampicillin induced antibacterial activity against methicillin-resistant Staphylococcus aureus USA300 assessed as ampicillin MIC at 50 uM after 18 hrs by CLSI protocol based broth microdilution assay
Staphylococcus aureus [17] = assay: Potentiation of cefoxitin induced antibacterial activity against methicillin-resistant Staphylococcus aureus USA100 assessed as fold change in cefoxitin MIC at 50 uM after 18 hrs by CLSI protocol based broth microdilution assay
Staphylococcus aureus [18] = assay: Potentiation of ampicillin induced antibacterial activity against methicillin-resistant Staphylococcus aureus USA300 assessed as fold change in ampicillin MIC at 50 uM after 18 hrs by CLSI protocol based broth microdilution assay
Staphylococcus aureus [19] = assay: Potentiation of ceftazidime induced antibacterial activity against methicillin-resistant Staphylococcus aureus USA100 assessed as fold change in ceftazidime MIC at 50 uM after 18 hrs by CLSI protocol based broth microdilution assay
Staphylococcus aureus [20] = assay: Potentiation of ampicillin induced antibacterial activity against methicillin-resistant Staphylococcus aureus COL assessed as ampicillin MIC at 50 uM after 18 hrs by CLSI protocol based broth microdilution assay
Staphylococcus aureus [21] = assay: Potentiation of cefoxitin induced antibacterial activity against methicillin-resistant Staphylococcus aureus ATCC 43300 assessed as cefoxitin MIC at 50 uM after 18 hrs by CLSI protocol based broth microdilution assay
Staphylococcus aureus [22] = assay: Potentiation of ceftazidime induced antibacterial activity against methicillin-resistant Staphylococcus aureus COL assessed as ceftazidime MIC at 50 uM after 18 hrs by CLSI protocol based broth microdilution assay
Staphylococcus aureus [23] = assay: Potentiation of methicillin induced antibacterial activity against methicillin-resistant Staphylococcus aureus COL assessed as methicillin MIC at 50 uM after 18 hrs by CLSI protocol based broth microdilution assay
Staphylococcus aureus [24] = assay: Potentiation of methicillin induced antibacterial activity against methicillin-resistant Staphylococcus aureus ATCC 43300 assessed as fold change in methicillin MIC at 50 uM after 18 hrs by CLSI protocol based broth microdilution assay
Staphylococcus aureus [25] = assay: Potentiation of oxacillin induced antibacterial activity against methicillin-resistant Staphylococcus aureus USA300 assessed as oxacillin MIC at 50 uM after 18 hrs by CLSI protocol based broth microdilution assay
Staphylococcus aureus [26] = assay: Potentiation of ampicillin induced antibacterial activity against methicillin-resistant Staphylococcus aureus USA100 assessed as fold change in ampicillin MIC at 50 uM after 18 hrs by CLSI protocol based broth microdilution assay
Staphylococcus aureus [27] = assay: Potentiation of cefoxitin induced antibacterial activity against methicillin-resistant Staphylococcus aureus USA100 assessed as cefoxitin MIC at 50 uM after 18 hrs by CLSI protocol based broth microdilution assay
Staphylococcus aureus [28] = assay: Potentiation of oxacillin induced antibacterial activity against methicillin-resistant Staphylococcus aureus COL assessed as oxacillin MIC at 50 uM after 18 hrs by CLSI protocol based broth microdilution assay
Staphylococcus aureus [29] = assay: Potentiation of cefoxitin induced antibacterial activity against methicillin-resistant Staphylococcus aureus ATCC 43300 assessed as fold change in cefoxitin MIC at 50 uM after 18 hrs by CLSI protocol based broth microdilution assay
Staphylococcus aureus [30] = assay: Potentiation of oxacillin induced antibacterial activity against methicillin-resistant Staphylococcus aureus USA100 assessed as oxacillin MIC at 50 uM after 18 hrs by CLSI protocol based broth microdilution assay
Staphylococcus aureus [31] = assay: Potentiation of cefoxitin induced antibacterial activity against methicillin-resistant Staphylococcus aureus COL assessed as cefoxitin MIC at 50 uM after 18 hrs by CLSI protocol based broth microdilution assay
Staphylococcus aureus [32] = assay: Potentiation of ceftazidime induced antibacterial activity against methicillin-resistant Staphylococcus aureus COL assessed as fold change in ceftazidime MIC at 50 uM after 18 hrs by CLSI protocol based broth microdilution assay

SMILES: Brc1cccc2[nH]c3ccccc3c12
- fold change (FC) (Staphylococcus aureus [1]): 2
- MIC (Staphylococcus aureus [2]): 100 µM (≈ 24.6 µg/mL)

SMILES: Brc1ccc2[nH]c3ccc(Br)cc3c2c1
- fold change (FC) (Staphylococcus aureus [3]): 1
- MIC (Staphylococcus aureus [4]): 256 µg/mL
- fold change (FC) (Staphylococcus aureus [5]): 1
- MIC (Staphylococcus aureus [6]): 2 µg/mL
- fold change (FC) (Staphylococcus aureus [7]): 2
- MIC (Staphylococcus aureus [8]): 8 µg/mL
- fold change (FC) (Staphylococcus aureus [9]): 1
- MIC (Staphylococcus aureus [10]): 16 µg/mL
- MIC (Staphylococcus aureus [11]): 64 µg/mL
- fold change (FC) (Staphylococcus aureus [12]): 1
- fold change (FC) (Staphylococcus aureus [13]): 16
- MIC (Staphylococcus aureus [14]): 8 µg/mL
- fold change (FC) (Staphylococcus aureus [15]): 4
- MIC (Staphylococcus aureus [16]): 8 µg/mL
- fold change (FC) (Staphylococcus aureus [17]): 2
- fold change (FC) (Staphylococcus aureus [18]): 1
- fold change (FC) (Staphylococcus aureus [19]): 4
- MIC (Staphylococcus aureus [20]): 8 µg/mL
- MIC (Staphylococcus aureus [21]): 32 µg/mL
- MIC (Staphylococcus aureus [22]): 1020 µg/mL
- MIC (Staphylococcus aureus [23]): 1020 µg/mL
- fold change (FC) (Staphylococcus aureus [24]): 1
- MIC (Staphylococcus aureus [25]): 16 µg/mL
- fold change (FC) (Staphylococcus aureus [26]): 1
- MIC (Staphylococcus aureus [27]): 64 µg/mL
- MIC (Staphylococcus aureus [28]): 128 µg/mL
- fold change (FC) (Staphylococcus aureus [29]): 2
- MIC (Staphylococcus aureus [30]): 128 µg/mL
- MIC (Staphylococcus aureus [31]): 512 µg/mL
- fold change (FC) (Staphylococcus aureus [32]): 1
- MIC (Staphylococcus aureus [2]): > 200 µM

SMILES: Brc1cccc2c1[nH]c1ccccc12
- fold change (FC) (Staphylococcus aureus [3]): 2
- MIC (Staphylococcus aureus [4]): 256 µg/mL
- fold change (FC) (Staphylococcus aureus [5]): 1
- MIC (Staphylococcus aureus [6]): 4 µg/mL
- fold change (FC) (Staphylococcus aureus [7]): 4
- MIC (Staphylococcus aureus [8]): 8 µg/mL
- fold change (FC) (Staphylococcus aureus [9]): 8
- MIC (Staphylococcus aureus [10]): 4 µg/mL
- MIC (Staphylococcus aureus [11]): 16 µg/mL
- fold change (FC) (Staphylococcus aureus [12]): 1
- fold change (FC) (Staphylococcus aureus [13]): 64
- MIC (Staphylococcus aureus [14]): 4 µg/mL
- fold change (FC) (Staphylococcus aureus [15]): 4
- MIC (Staphylococcus aureus [16]): 8 µg/mL
- fold change (FC) (Staphylococcus aureus [17]): 16
- fold change (FC) (Staphylococcus aureus [18]): 1
- fold change (FC) (Staphylococcus aureus [19]): 2
- MIC (Staphylococcus aureus [20]): 16 µg/mL
- MIC (Staphylococcus aureus [21]): 16 µg/mL
- MIC (Staphylococcus aureus [22]): 1020 µg/mL
- MIC (Staphylococcus aureus [23]): 1020 µg/mL
- fold change (FC) (Staphylococcus aureus [24]): 1
- fold change (FC) (Staphylococcus aureus [1]): 2
- MIC (Staphylococcus aureus [25]): 16 µg/mL
- fold change (FC) (Staphylococcus aureus [26]): 4
- MIC (Staphylococcus aureus [27]): 16 µg/mL
- MIC (Staphylococcus aureus [28]): 512 µg/mL
- fold change (FC) (Staphylococcus aureus [29]): 4
- MIC (Staphylococcus aureus [30]): 0.5 µg/mL
- MIC (Staphylococcus aureus [31]): 256 µg/mL
- fold change (FC) (Staphylococcus aureus [32]): 1
- MIC (Staphylococcus aureus [2]): > 200 µM
